Measured values from ChEMBL document CHEMBL3351585, “Design, synthesis and biological evaluation of novel peptides with anti-cancer and drug resistance-reversing activities” (Eur J Med Chem, 2015).
One block for each substance: values may come before it. Calls of active or inactive are those of the source. The rule behind the calls is not given here.

What was measured:
[1] = Retention time of the compound by UPLC method; format: physicochemical
MCF7 [2] = test: Anticancer activity against human MCF7 cells after 48 hrs by MTT assay; format: functional, cell-based; settings: MCF7, 48 h
Method in brief: (§1)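 Cells grown in RPMI1640 with 10% heat-inactivated FBS and 1% penicillin-streptomycin at 37 °C, 5% CO2. Log-phase cells were seeded at 5 × 10^3/well 24 h before treatment, exposed to a range of peptide concentrations for 48 h, then given MTT for 4 h. Formazan was dissolved in DMSO and A490 read. Survival was computed relative to untreated wells, and IC50 taken from the survival curve.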

K562 = test: Anticancer activity against human K562 cells after 48 hrs by MTT assay; format: functional, cell-based; settings: K562, 48 h; method in brief: as §1
[3] = Cytotoxicity against human GES-1 cells after 48 hrs by MTT assay; format: cell-based; settings: GES1, 48 h; method in brief: as §1
[4] = Toxicity in rabbit erythrocytes assessed as induction of hemolysis at 160 uM incubated for 1 hr by microplate reader assay; format: cell-based, Oryctolagus cuniculus; settings: erythrocyte
Method in brief: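 Rabbit red blood cells in PBS were mixed 1:1 by volume with peptide solution and incubated 1 h at 37 °C, then spun at 1000 g for 5 min. Hemoglobin in the supernatant was read at 540 nm. PBS defined 0% hemolysis and 0.1% Triton X-100 defined 100%.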

[5] = Increase in adriamycin uptake in human K562/ADR cells at 0.5 uM after 2.5 hrs by fluorescence spectrophotometry; format: ADME, cell-based
Method in brief: (§2)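 2 × 10^5 MCF-7/ADM or K562/ADM cells were co-incubated 2.5 h with ADM plus peptide, or with verapamil as comparator. After washing in cold PBS, cells were lysed in 0.75 M HCl/0.2% Triton X-100 in isopropanol. Lysate ADM fluorescence was measured by spectrofluorometry at ex 460/em 610 nm.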

[6] = Anticancer activity against human MCF7/ADR cells after 48 hrs by MTT assay; format: functional, cell-based; settings: NCI/ADR-RES; method in brief: as §1
[7] = Anticancer activity against human K562/ADR cells after 48 hrs by MTT assay; format: functional, cell-based; method in brief: as §1
MCF7 [8] = test: Induction of cell membrane alteration in human MCF7 cells at 5 uM incubated for 30 mins by acridine orange/ethidium bromide double staining method; format: functional, cell-based
Method in brief: (§3)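 MCF-7 cells were plated at 1 × 10^5/well and grown 24 h, then given peptide for 30 min. Cells were washed twice with PBS and stained 10 min in the dark with cold PBS containing acridine orange and ethidium bromide. Excess dye was washed off, then cells were imaged by fluorescence microscopy. Red EB staining marks membrane-compromised cells.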

MCF7 [9] = test: Induction of cell membrane morphology changes in human MCF7 cells at 5 uM incubated for 30 mins by scanning electron microscopy; format: functional, cell-based
Method in brief: (§4)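 MCF-7 cells were grown 24 h on coverslips at 1 × 10^5/well and exposed to peptide for 30 min. Cells were gently PBS-washed, fixed in 2.5% glutaraldehyde, and examined by scanning electron microscopy.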

[10] = Drug uptake in cytosol of human MCF7 cells at 5 uM incubated for 5 mins or 30 mins by fluorescein isothiocyanate labeling based fluorescence microscopy; format: ADME, cell-based
Method in brief: (§5)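 MCF-7 cells were plated at 1 × 10^5/well and grown 24 h, then exposed to FITC-labeled peptides for 5 min or 30 min. Cells were washed three times with cold PBS, and intracellular fluorescence was imaged by fluorescence microscopy.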

MCF7 [11] = test: Induction of mitochondrial membrane potential depolarization in human MCF7 cells at 5 uM incubated for 2 hrs by JC1 staining; format: functional, cell-based
Method in brief: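 MCF-7 cells plated at 1 × 10^5 per well, grown 24 h, then exposed to peptide for 2 h. Mitochondrial membrane potential was assessed with a JC-1 mitochondrial membrane potential kit. Green (monomer) and red (J-aggregate) fluorescence were imaged, with merged orange taken as normal potential.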

MCF7 [12] = test: Induction of cytochrome c release in human MCF7 cells at 5 uM incubated for 2 hrs by ELISA method (reference value: 364.2 +/- 20.5 ng); format: functional
MCF7 [13] = test: Induction of cytochrome c release in extracellular region of human MCF7 cells at 5 uM incubated for 2 hrs by ELISA method (reference value: 15.7 +/- 0.77 ng); format: functional
MCF7 [14] = test: Induction of cytochrome c release in cytoplasm of human MCF7 cells at 5 uM incubated for 2 hrs by ELISA method (reference value: 44.1 +/- 2.7 ng); format: functional
MCF7 [15] = test: Induction of cytochrome c release in mitochondria of human MCF7 cells at 5 uM incubated for 2 hrs by ELISA method (reference value: 347.8 +/- 14.5 ng); format: functional
MCF7 [16] = test: Antimigratory activity in human MCF7 cells assessed as inhibition of cell migration at 0.5 uM incubated for 48 hrs by wound healing assay; format: functional, cell-based
Method in brief: (§6)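 MCF-7 cells were seeded at 2 × 10^5/well and grown 24 h to 90% confluence. A cell-free gap was scratched, and cells migrated in serum-free medium with peptide for 48 h. Wound closure was photographed at 0 h and 48 h.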

MCF7 [17] = test: Antimigratory activity in human MCF7 cells assessed as inhibition of cell migration at 0.5 uM incubated for 48 hrs by transwell migration assay; format: functional, cell-based
Method in brief: (§7)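 Transwell chambers with a porous membrane separating upper and lower compartments. 4 × 10^4 MCF-7 cells were placed in the upper chamber in peptide-containing medium and incubated 48 h. Cells that reached the lower membrane surface were counted.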

NCI/ADR-RES [18] = test: Potentiation of adriamycin-induced cytotoxicity against human MCF7/ADR cells at 0.5 uM after 48 hrs by MTT assay; format: functional, cell-based
Method in brief: (§8)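 ADM-resistant MCF-7/ADM or K562/ADM cells, grown in RPMI1640 with 10% FBS at 37 °C and 5% CO2, were seeded at 1 × 10^4 per well and held 24 h. Fixed peptide was added, followed by graded ADM concentrations, for 48 h. MTT was then given for 4 h at 37 °C, formazan dissolved in DMSO and absorbance read at 570 nm. Verapamil served as positive control.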

K562/Adr [19] = test: Potentiation of adriamycin-induced cytotoxicity against human K562/ADR cells at 0.5 uM after 48 hrs by MTT assay; format: functional, cell-based; method in brief: as §8
[20] = Increase in adriamycin uptake in human MCF7/ADR cells at 0.5 uM after 2.5 hrs by fluorescence microscopy; format: ADME, cell-based; settings: nci/adr-res
Method in brief: (§9)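 2 × 10^5 MCF-7/ADM or K562/ADM cells were co-incubated 2.5 h with ADM plus peptide, or with verapamil as comparator. Cells were washed with cold PBS and ADM fluorescence was imaged by fluorescence microscopy.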

[21] = Increase in adriamycin uptake in human K562/ADR cells at 0.5 uM after 2.5 hrs by fluorescence microscopy; format: ADME, cell-based; method in brief: as §9
[22] = Increase in adriamycin uptake in human MCF7/ADR cells at 0.5 uM after 2.5 hrs by fluorescence spectrophotometry; format: ADME, cell-based; settings: nci/adr-res; method in brief: as §2
MCF7 [23] = test: Induction of cell membrane alteration in human MCF7 cells at 20 uM incubated for 30 mins by acridine orange/ethidium bromide double staining method; format: functional, cell-based; method in brief: as §3
MCF7 [24] = test: Induction of cell membrane morphology changes in human MCF7 cells at 20 uM incubated for 30 mins by scanning electron microscopy; format: functional, cell-based; method in brief: as §4
[25] = Drug uptake in cytosol of human MCF7 cells at 20 uM incubated for 5 mins or 30 mins by fluorescein isothiocyanate labeling based fluorescence microscopy; format: ADME, cell-based; method in brief: as §5
MCF7 [26] = test: Induction of mitochondrial membrane potential depolarization in human MCF7 cells at 20 uM incubated for 2 hrs by JC1 staining; format: functional, cell-based
Method in brief: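 MCF-7 cells were plated at 1 × 10^5/well, grown 24 h, and treated with peptide for 2 h. Mitochondrial membrane potential was assessed with a JC-1 kit by imaging red and green fluorescence.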

MCF7 [27] = test: Induction of cytochrome c release in human MCF7 cells at 20 uM incubated for 2 hrs by ELISA method (reference value: 364.2 +/- 20.5 ng); format: functional
MCF7 [28] = test: Induction of cytochrome c release in extracellular region of human MCF7 cells at 20 uM incubated for 2 hrs by ELISA method (reference value: 15.7 +/- 0.77 ng); format: functional
MCF7 [29] = test: Induction of cytochrome c release in cytoplasm of human MCF7 cells at 20 uM incubated for 2 hrs by ELISA method (reference value: 44.1 +/- 2.7 ng); format: functional
MCF7 [30] = test: Induction of cytochrome c release in mitochondria of human MCF7 cells at 20 uM incubated for 2 hrs by ELISA method (reference value: 347.8 +/- 14.5 ng); format: functional
MCF7 [31] = test: Antimigratory activity in human MCF7 cells assessed as inhibition of cell migration at 5 uM incubated for 48 hrs by wound healing assay; format: functional, cell-based; method in brief: as §6
MCF7 [32] = test: Antimigratory activity in human MCF7 cells assessed as inhibition of cell migration at 5 uM incubated for 48 hrs by transwell migration assay; format: functional, cell-based; method in brief: as §7
NCI/ADR-RES [33] = test: Potentiation of adriamycin-induced cytotoxicity against human MCF7/ADR cells at 5 uM after 48 hrs by MTT assay; format: functional, cell-based; method in brief: as §8
K562/Adr [34] = test: Potentiation of adriamycin-induced cytotoxicity against human K562/ADR cells at 5 uM after 48 hrs by MTT assay; format: functional, cell-based; method in brief: as §8
[35] = Increase in adriamycin uptake in human MCF7/ADR cells at 5 uM after 2.5 hrs by fluorescence microscopy; format: ADME, cell-based; settings: nci/adr-res; method in brief: as §9
[36] = Increase in adriamycin uptake in human K562/ADR cells at 5 uM after 2.5 hrs by fluorescence microscopy; format: ADME, cell-based; method in brief: as §9
[37] = Increase in adriamycin uptake in human MCF7/ADR cells at 5 uM after 2.5 hrs by fluorescence spectrophotometry; format: ADME, cell-based; settings: nci/adr-res; method in brief: as §2
[38] = Increase in adriamycin uptake in human K562/ADR cells at 5 uM after 2.5 hrs by fluorescence spectrophotometry; format: ADME, cell-based; method in brief: as §2
MCF7 [39] = test: Induction of cytochrome c release in human MCF7 cells at 5 to 20 uM incubated for 2 hrs by ELISA method

Retention_time [1]: 3.28 min | IC50 (MCF7 [2]): 5 µM | IC50 (K562): 10.5 µM
Substance: H-VKRFKKFFRKLKKHV-NH2
IC50 [3]: 105 µM | Activity [4]: Non-toxic

Activity [5]: Active | Retention_time [1]: 3.84 min | IC50 (MCF7 [2]): 3.6 µM | IC50 (K562): 1.1 µM | Drug uptake [10]: Active | Activity [20]: Active | Activity [21]: Active | Activity [22]: Active
Substance: H-VKRFKKFFRKLKKLV-NH2
IC50 [3]: 77.6 µM | IC50 [6]: 4.4 µM | IC50 [7]: 3.3 µM | Activity [4]: Non-toxic | Activity (MCF7 [8]): Active | Activity (MCF7 [9]): Active | Activity (MCF7 [11]): Active | Activity (MCF7 [12]): 354.8 ng | Activity (MCF7 [13]): 14.9 ng | Activity (MCF7 [14]): 59.9 ng | Activity (MCF7 [15]): 303.8 ng | inhibition (MCF7 [16]): Active | inhibition (MCF7 [17]): Active | Activity (NCI/ADR-RES [18]): Active | Activity (K562/Adr [19]): Active

Retention_time [1]: 3.31 min | IC50 (MCF7 [2]): 14.5 µM | IC50 (K562): 16.2 µM
Substance: H-VKRFKKFFRKLKKQV-NH2
IC50 [3]: 102 µM | Activity [4]: Non-toxic

Retention_time [1]: 3.13 min | IC50 (MCF7 [2]): 5.5 µM | IC50 (K562): 8.7 µM
Substance: H-VKRFKKFFRKLKKRV-NH2
IC50 [3]: 93.3 µM | Activity [4]: Non-toxic

Retention_time [1]: 3.38 min | IC50 (MCF7 [2]): 21.9 µM | IC50 (K562): 26.9 µM | Drug uptake [25]: Active | Activity [35]: Active | Activity [36]: Active | Activity [37]: Active | Activity [38]: Active
Substance: H-VKRFKKFFRKLKKSV-NH2
IC50 [3]: 102 µM | IC50 [6]: 24.1 µM | IC50 [7]: 31.6 µM | Activity [4]: Non-toxic | Activity (MCF7 [23]): Active | Activity (MCF7 [24]): Active | Activity (MCF7 [26]): Active | Activity (MCF7 [27]): 353.4 ng | Activity (MCF7 [28]): 14.7 ng | Activity (MCF7 [29]): 60.3 ng | Activity (MCF7 [30]): 301.4 ng | inhibition (MCF7 [31]): Active | inhibition (MCF7 [32]): Active | Activity (NCI/ADR-RES [33]): Active | Activity (K562/Adr [34]): Active | Activity (MCF7 [39]): Dose-dependent effect

Retention_time [1]: 3.44 min | IC50 (MCF7 [2]): 19.1 µM | IC50 (K562): 17 µM
Substance: H-VKRFKKFFRKLKKTV-NH2
IC50 [3]: 110 µM | Activity [4]: Non-toxic

Retention_time [1]: 3.69 min | IC50 (MCF7 [2]): 4.9 µM | IC50 (K562): 5 µM
Substance: H-VKRFKKFFRKLKKVV-NH2
IC50 [3]: 64.6 µM | Activity [4]: Non-toxic
